According to ChEMBL document CHEMBL2029303, “Syntheses and biological studies of novel spiropiperazinyl oxazolidinone antibacterial agents using a spirocyclic diene derived acylnitroso Diels-Alder reaction” (Bioorg Med Chem, 2012):
In brackets after ≈: the same amount, converted by molar mass. Activity calls are given as the source filed them. No cut-off for these calls is given here.

Key:
[1] = test system: Mycobacterium tuberculosis; assay: Antimycobacterial activity against Mycobacterium tuberculosis H37Rv grown in glycerol-alanine-salts media; assay type: functional
[2] = test system: Mycobacterium tuberculosis; assay: Antimycobacterial activity against Mycobacterium tuberculosis H37Rv grown in iron-deficient glycerol-alanine-salts media; assay type: functional
[3] = test system: Bacillus subtilis; assay: Antibacterial activity against Bacillus subtilis ATCC 6633 at 50 uL of 2 mM solution of compound in 1:9 DMSO/MeOH after 24 hrs by agar diffusion method; assay type: functional
In short: (§1)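 Agar diffusion assay against representative Gram-positive and Gram-negative bacteria and Mycobacterium vaccae; the read-out is the diameter of the inhibition zone around the applied compound, measured in mm.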

[4] = test system: Bacillus subtilis; assay: Antibacterial activity against Bacillus subtilis ATCC 6633 assessed as partial clear inhibition zone at 50 uL of 2 mM solution of compound in 1:9 DMSO/MeOH after 24 hrs by agar diffusion method; assay type: functional; in short: as §1
[5] = test system: Bacillus subtilis; assay: Antibacterial activity against Bacillus subtilis ATCC 6633 assessed as clear inhibition zone at 50 uL of 2 mM solution of compound in 1:9 DMSO/MeOH after 24 hrs by agar diffusion method; assay type: functional; in short: as §1
[6] = test system: Staphylococcus aureus; assay: Antibacterial activity against Staphylococcus aureus SG 511 at 50 uL of 2 mM solution of compound in 1:9 DMSO/MeOH after 24 hrs by agar diffusion method; assay type: functional; in short: as §1
[7] = test system: Staphylococcus aureus; assay: Antibacterial activity against methicillin-resistant Staphylococcus aureus 134/93 at 50 uL of 2 mM solution of compound in 1:9 DMSO/MeOH after 24 hrs by agar diffusion method; assay type: functional
In short: (§2)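 Agar diffusion screen; read-out is the diameter of the inhibition zone, in mm.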

[8] = test system: Escherichia coli; assay: Antibacterial activity against Escherichia coli SG 458 at 50 uL of 2 mM solution of compound in 1:9 DMSO/MeOH after 24 hrs by agar diffusion method; assay type: functional; in short: as §1
[9] = test system: Pseudomonas aeruginosa; assay: Antibacterial activity against Pseudomonas aeruginosa SG 137 at 50 uL of 2 mM solution of compound in 1:9 DMSO/MeOH after 24 hrs by agar diffusion method; assay type: functional; in short: as §1
[10] = test system: Pseudomonas aeruginosa; assay: Antibacterial activity against Pseudomonas aeruginosa K799/61 at 50 uL of 2 mM solution of compound in 1:9 DMSO/MeOH after 24 hrs by agar diffusion method; assay type: functional; in short: as §1
[11] = test system: Mycolicibacterium vaccae; assay: Antimycobacterial activity against Mycobacterium vaccae IMET 10670 assessed as partial clear inhibition zone at 50 uL of 2 mM solution of compound in 1:9 DMSO/MeOH after 24 hrs by agar diffusion method; assay type: functional; in short: as §1
[12] = test system: Staphylococcus aureus; assay: Antibacterial activity against methicillin-sensitive Staphylococcus aureus ATCC 29213; assay type: functional
[13] = test system: Staphylococcus aureus; assay: Antibacterial activity against methicillin-resistant Staphylococcus aureus ATCC 700699; assay type: functional
[14] = test system: Enterococcus faecalis; assay: Antibacterial activity against vancomycin-resistant Enterococcus faecalis 1528 at 50 uL of 2 mM solution of compound in 1:9 DMSO/MeOH after 24 hrs by agar diffusion method; assay type: functional; in short: as §2
[15] = test system: Staphylococcus aureus; assay: Antibacterial activity against methicillin-resistant Staphylococcus aureus ATCC 700699 in presence of 50% mouse serum; assay type: functional
In short: (§3)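 MIC assay run with 50% mouse or human serum added to gauge protein-binding effect. Fold shift is calculated as the MIC with serum over the MIC without serum.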

[16] = test system: Staphylococcus aureus; assay: Antibacterial activity against methicillin-resistant Staphylococcus aureus ATCC 700699 in presence of 50% human serum; assay type: functional; in short: as §3
[17] = test system: Staphylococcus aureus; assay: Ratio of MIC methicillin-resistant Staphylococcus aureus ATCC 700699 in presence of 50% mouse serum to MIC for […]; assay type: functional; in short: as §3
[18] = test system: Staphylococcus aureus; assay: Ratio of MIC methicillin-resistant Staphylococcus aureus ATCC 700699 in presence of 50% human serum to MIC for […]; assay type: functional; in short: as §3
[19] = Cytotoxicity against human HepG2 cells; assay type: cell-based
[20] = test system: Staphylococcus aureus; assay: Antibacterial activity against Staphylococcus aureus SG 511 assessed as partial clear inhibition zone at 50 uL of 2 mM solution of compound in 1:9 DMSO/MeOH after 24 hrs by agar diffusion method; assay type: functional; in short: as §1
[21] = test system: Staphylococcus aureus; assay: Antibacterial activity against methicillin-resistant Staphylococcus aureus 134/93 assessed as clear inhibition zone at 50 uL of 2 mM solution of compound in 1:9 DMSO/MeOH after 24 hrs by agar diffusion method; assay type: functional; in short: as §2
[22] = test system: Enterococcus faecalis; assay: Antibacterial activity against vancomycin-resistant Enterococcus faecalis 1528 assessed as partial clear inhibition zone at 50 uL of 2 mM solution of compound in 1:9 DMSO/MeOH after 24 hrs by agar diffusion method; assay type: functional; in short: as §2
[23] = test system: Staphylococcus aureus; assay: Antibacterial activity against Staphylococcus aureus SG 511 assessed as clear inhibition zone at 50 uL of 2 mM solution of compound in 1:9 DMSO/MeOH after 24 hrs by agar diffusion method; assay type: functional; in short: as §1
[24] = test system: Enterococcus faecalis; assay: Antibacterial activity against vancomycin-resistant Enterococcus faecalis 1528 assessed as unclear inhibition zone at 50 uL of 2 mM solution of compound in 1:9 DMSO/MeOH after 24 hrs by agar diffusion method; assay type: functional; in short: as §2
[25] = test system: Pseudomonas aeruginosa; assay: Antibacterial activity against Pseudomonas aeruginosa K799/61 assessed as clear inhibition zone at 50 uL of 2 mM solution of compound in 1:9 DMSO/MeOH after 24 hrs by agar diffusion method; assay type: functional, organism-based; in short: as §1
[26] = test system: Mycolicibacterium vaccae; assay: Antimycobacterial activity against Mycobacterium vaccae IMET 10670 at 50 uL of 2 mM solution of compound in 1:9 DMSO/MeOH after 24 hrs by agar diffusion method; assay type: functional; in short: as §1
[27] = test system: Mycolicibacterium vaccae; assay: Antimycobacterial activity against Mycobacterium vaccae IMET 10670 assessed as unclear inhibition zone at 50 uL of 2 mM solution of compound in 1:9 DMSO/MeOH after 24 hrs by agar diffusion method; assay type: functional; in short: as §1

Structure (SMILES)	MIC [1]	MIC [2]	diameter of the inhibition zone (DIZ) [3]	diameter of the inhibition zone (DIZ) [5]	diameter of the inhibition zone (DIZ) [6]	diameter of the inhibition zone (DIZ) [7]	diameter of the inhibition zone (DIZ) [8]	diameter of the inhibition zone (DIZ) [9]	diameter of the inhibition zone (DIZ) [10]	diameter of the inhibition zone (DIZ) [11]	diameter of the inhibition zone (DIZ) [14]	other results
CC(C)(C)OC(=O)N1OC2CCC1C21CCN(c2ccc([N+](=O)[O-])cc2F)CC1 (stereo not drawn)	> 128 µM	> 128 µM										
CC(C)(C)OC(=O)N1OC2CCC1C21CCN(c2ccc(NC(=O)OCc3ccccc3)cc2F)CC1 (stereo not drawn)	> 128 µM	> 128 µM										
CC(C)(C)OC(=O)N1OC2CCC1C21CCN(c2ccc(N)cc2F)CC1 (stereo not drawn)	> 128 µM	> 128 µM										
CC(C)(C)OC(=O)N1OC2CCC1C21CCN(c2ccc(N3C[C@H](CO)OC3=O)cc2F)CC1 (stereo partly drawn)	97 µM	> 128 µM	23.5 mm	28 mm	22 mm	24 mm	0 mm	0 mm	0 mm	30 mm	22 mm	diameter of the inhibition zone (DIZ) [4]: 30 mm; MIC [12]: > 64 µg/mL; MIC [13]: 32 µg/mL (≈ 67 µM); MIC [15]: > 64 µg/mL; MIC [16]: > 34 µg/mL; Ratio [17]: >2; Ratio [18]: >2; CC50 [19]: > 100 µM
CC(C)(C)OC(=O)N1OC2CCC1C21CCN(c2ccc(N3C[C@H](COS(C)(=O)=O)OC3=O)cc2F)CC1 (stereo partly drawn)	118 µM	67.4 µM										
CC(=O)NC[C@H]1CN(c2ccc(N3CCC4(CC3)C(O)CCC4NC(=O)OC(C)(C)C)c(F)c2)C(=O)O1 (stereo partly drawn)	> 128 µM	> 128 µM	14 mm	19 mm		14 mm	0 mm	0 mm	0 mm	13 mm	15 mm	diameter of the inhibition zone (DIZ) [20]: 16 mm; diameter of the inhibition zone (DIZ) [21]: 18 mm; diameter of the inhibition zone (DIZ) [22]: 18 mm
CCCC(=O)OC[C@H]1CN(c2ccc(N3CCC4(CC3)C3CCC4N(C(=O)OC(C)(C)C)O3)c(F)c2)C(=O)O1 (stereo partly drawn)	19.2 µM	29.2 µM										
CC(=O)NC[C@H]1CN(c2ccc(N3CCOCC3)c(F)c2)C(=O)O1 [LINEZOLID]		0.4 µM										
CC(C)(C)OC(=O)N1OC2CCC1C21CCN(c2ccc(N3C[C@H](CN)OC3=O)cc2F)CC1 (stereo partly drawn)			12 mm		10 mm		10 mm	0 mm				diameter of the inhibition zone (DIZ) [23]: 13 mm; diameter of the inhibition zone (DIZ) [21]: 14 mm; diameter of the inhibition zone (DIZ) [24]: 14 mm; diameter of the inhibition zone (DIZ) [25]: Active; diameter of the inhibition zone (DIZ) [26]: 18 mm; diameter of the inhibition zone (DIZ) [27]: 25 mm
CC(=O)NC[C@H]1CN(c2ccc(N3CCC4(CC3)C3CCC4N(C(=O)OC(C)(C)C)O3)c(F)c2)C(=O)O1 (stereo partly drawn)	24.4 µM	22 µM	25 mm	27 mm	18 mm	25 mm	0 mm	0 mm	0 mm	37 mm	23 mm	diameter of the inhibition zone (DIZ) [20]: 22 mm; diameter of the inhibition zone (DIZ) [26]: 24 mm; MIC [12]: 64 µg/mL (≈ 123 µM); MIC [13]: 16 µg/mL (≈ 30.9 µM); MIC [15]: 32 µg/mL; MIC [16]: 62 µg/mL; Ratio [17]: 2; Ratio [18]: 4; CC50 [19]: > 100 µM
